Source: ChEMBL document CHEMBL3596186, “Synthesis and biological evaluation of diarylthiazole derivatives as antimitotic and antivascular agents with potent antitumor activity” (Bioorg Med Chem, 2015)
Calls of active or inactive are those of the source. The calls are words filed in the database; no cut-off is given here.

Columns and labels:
HCT-116 [1] = assay: Antitumor activity against human HCT116 cells xenografted in Balb/c athymic nude mouse assessed as tumor growth inhibition at 20 mg/kg, ip administered daily after 42 days; type: functional; details: HCT-116, ip, 1008 h, read-out: TGI
Summary of the method: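 Female Balb/C athymic nude mice, 5-6 weeks old, implanted s.c. in the right flank with HCT116 cells in 100 µL HBSS. Tumor volume (π/6 × L × W²) and body weight measured every 2 days. Inhibition = (1 − treated/control tumor weight) × 100%.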

HepG2 [2] = assay: Induction of apoptosis in human HepG2 cells assessed as late apoptotic cells at 1 uM after 24 hrs by annexin V/propidium iodide staining-based flow cytometry (reference value: 3.74%); type: functional
Mus musculus [3] = assay: Toxicity in Balb/c athymic nude mouse xenografted with human SKOV3 cells assessed as change in feeding and animal behavior at 20 to 50 mg/kg, ip administered daily; type: organism-based, SK-OV-3; details: in vivo
HepG2 [4] = assay: Cell cycle arrest in human HepG2 cells assessed as accumulation at G1 phase at 0.2 uM after 24 hrs by flow cytometry (reference value: 62.74%); type: functional
HepG2 [5] = assay: Induction of apoptosis in human HepG2 cells assessed as late apoptotic cells at 0.2 uM after 48 hrs by annexin V/propidium iodide staining-based flow cytometry (reference value: 3.74%); type: functional
HCT-116 [6] = assay: Induction of apoptosis in human HCT116 cells assessed as necrotic cells at 0.2 uM after 24 hrs by annexin V/propidium iodide staining-based flow cytometry (reference value: 3.49%); type: functional
HepG2 [7] = assay: Induction of apoptosis in human HepG2 cells assessed as early apoptotic cells at 0.2 uM after 24 hrs by annexin V/propidium iodide staining-based flow cytometry (reference value: 0.87%); type: functional
HepG2 [8] = assay: Induction of apoptosis in human HepG2 cells assessed as necrotic cells at 0.2 uM after 24 hrs by annexin V/propidium iodide staining-based flow cytometry (reference value: 1.59%); type: functional
HepG2 [9] = assay: Induction of apoptosis in human HepG2 cells assessed as viable cells at 1 uM after 24 hrs by annexin V/propidium iodide staining-based flow cytometry (reference value: 89.8%); type: functional; details: HepG2, 24 h, read-out: Activity
Mus musculus [10] = assay: Toxicity in Balb/c athymic nude mouse xenografted with human HCT116 cells assessed as loss in body weight at 20 to 50 mg/kg, ip administered daily; type: organism-based, HCT-116; details: in vivo
Summary of the method: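 Female Balb/C athymic nude mice, 5-6 weeks old, implanted s.c. in the right flank with cells in HBSS. Once tumours reached about 100 mm3, mice were randomized (6 per group) to vehicle, 5-FU 10 mg/kg, or test agent 20 or 50 mg/kg i.p. daily. Body weight was recorded every two days.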

HepG2 [11] = assay: Induction of apoptosis in human HepG2 cells assessed as viable cells at 0.5 uM after 48 hrs by annexin V/propidium iodide staining-based flow cytometry (reference value: 89.8%); type: functional; details: HepG2, 48 h, read-out: Activity
[12] = Antiproliferative activity against human […] cells after 48 hrs by MTT assay; type: functional, cell-based
Summary of the method: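 HCT116, HepG2, SMMC-7721, SK-OV-3 and A2780s grown in DMEM; A549 and MCF-7 in RPMI-1640; all with 10% FBS and penicillin/streptomycin at 37 °C, 5% CO2. Log-phase cells at 40,000-50,000 cells/mL treated with graded concentrations for 48 h. MTT 3 h, DMSO solubilization, A570. IC50 from percent growth versus untreated control; mean ± SEM of ≥3 independent dose-response experiments.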

HCT-116 [13] = assay: Induction of apoptosis in human HCT116 cells assessed as late apoptotic cells at 0.2 uM after 24 hrs by annexin V/propidium iodide staining-based flow cytometry (reference value: 1.71%); type: functional
Summary of the method: (§1)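 HCT116 cells treated with compound or DMSO for 24 or 48 h, trypsinized, washed twice in PBS and dual-stained with annexin-V and PI. Analysed by flow cytometry: early apoptotic cells scored as annexin-V+/PI−, late apoptotic cells as annexin-V+/PI+.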

HCT-116 [14] = assay: Induction of apoptosis in human HCT116 cells assessed as viable cells at 1 uM after 24 hrs by annexin V/propidium iodide staining-based flow cytometry (reference value: 92%); type: functional; details: HCT-116, 24 h, read-out: Activity
HepG2 [15] = assay: Cell cycle arrest in human HepG2 cells assessed as accumulation at S phase at 1 uM after 24 hrs by flow cytometry (reference value: 23.97%); type: functional
HepG2 [16] = assay: Induction of apoptosis in human HepG2 cells assessed as early apoptotic cells at 0.5 uM after 24 hrs by annexin V/propidium iodide staining-based flow cytometry (reference value: 0.87%); type: functional
HepG2 [17] = assay: Induction of apoptosis in human HepG2 cells assessed as late apoptotic cells at 0.5 uM after 48 hrs by annexin V/propidium iodide staining-based flow cytometry (reference value: 3.74%); type: functional
HCT-116 [18] = assay: Cell cycle arrest in human HCT116 cells assessed as accumulation at G1 phase at 0.5 uM after 24 hrs by flow cytometry (reference value: 53.98%); type: functional
NCI-H1975 = assay: Resistance ratio, ratio of IC50 for human gefitinib-resistant NCI-H1975 cells to IC50 for human HCC827 cells; type: functional
HCT-116 [19] = assay: Induction of apoptosis in human HCT116 cells assessed as viable cells at 0.5 uM after 24 hrs by annexin V/propidium iodide staining-based flow cytometry (reference value: 92%); type: functional; details: HCT-116, 24 h, read-out: Activity
HCT-116 [20] = assay: Induction of apoptosis in human HCT116 cells assessed as early apoptotic cells at 1 uM after 24 hrs by annexin V/propidium iodide staining-based flow cytometry (reference value: 2.83%); type: functional; summary of the method: as §1
HepG2 [21] = assay: Induction of apoptosis in human HepG2 cells assessed as viable cells at 0.2 uM after 24 hrs by annexin V/propidium iodide staining-based flow cytometry (reference value: 89.8%); type: functional; details: HepG2, 24 h, read-out: Activity
HCT-116 [22] = assay: Induction of apoptosis in human HCT116 cells assessed as necrotic cells at 0.2 uM after 48 hrs by annexin V/propidium iodide staining-based flow cytometry (reference value: 3.49%); type: functional
HUVEC = assay: Antivascular activity against HUVEC assessed as inhibition of tube formation at 125 to 500 nM after 8 hrs by Matrigel assay; type: functional, cell-based; details: Homo sapiens
Summary of the method: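 Wells of prechilled plates coated with Matrigel and solidified 45 min at 37 °C. HUVECs (1 × 10^4) in EBM-2 containing compound (125-500 nM) seeded onto the gel and incubated 8 h at 37 °C. Capillary networks photographed at 100×; tubule numbers and line lengths counted manually.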

HepG2 [23] = assay: Induction of apoptosis in human HepG2 cells assessed as viable cells at 0.2 uM after 48 hrs by annexin V/propidium iodide staining-based flow cytometry (reference value: 89.8%); type: functional; details: HepG2, 48 h, read-out: Activity
HepG2 [24] = assay: Induction of apoptosis in human HepG2 cells assessed as early apoptotic cells at 1 uM after 24 hrs by annexin V/propidium iodide staining-based flow cytometry (reference value: 0.87%); type: functional
HCT-116 [25] = assay: Induction of apoptosis in human HCT116 cells assessed as early apoptotic cells at 0.5 uM after 24 hrs by annexin V/propidium iodide staining-based flow cytometry (reference value: 2.83%); type: functional; summary of the method: as §1
HCT-116 [26] = assay: Cell cycle arrest in human HCT116 cells assessed as accumulation at G1 phase at 1 uM after 24 hrs by flow cytometry (reference value: 53.98%); type: functional

CCOc1ccc(-c2nc(N)sc2-c2cc(OC)c(OC)c(OC)c2)cc1
inhibition in vivo at 20 mg/kg (HCT-116 [1]): 49.5% | Activity (HepG2 [2]): 8.34% | Activity (Mus musculus [3]): Non-toxic | Activity (HepG2 [4]): 50.57% | Activity (HepG2 [5]): 4.17% | Activity (HCT-116 [6]): 3.69% | Activity (HepG2 [7]): 10.08% | Activity (HepG2 [8]): 0.95% | viability at 1 µM (HepG2 [9]): 65.4% | Activity (Mus musculus [10]): Toxic | viability at 0.5 µM (HepG2 [11]): 29.6% | IC50 [12]: 23 nM | Activity (HCT-116 [13]): 8.08% | viability at 1 µM (HCT-116 [14]): 62.1% | Activity (HepG2 [15]): 7.43% | Activity (HepG2 [16]): 11.2% | Activity (HepG2 [17]): 4.38% | Activity (HCT-116 [18]): 11.45% | Ratio IC50 (NCI-H1975): 2.24 | viability at 0.5 µM (HCT-116 [19]): 74.5% | Activity (HCT-116 [20]): 17.6% | viability at 0.2 µM (HepG2 [21]): 81.8% | Activity (HCT-116 [22]): 5.36% | Activity (HUVEC): Active | viability at 0.2 µM (HepG2 [23]): 28.5% | Activity (HepG2 [24]): 25.4% | Activity (HCT-116 [25]): 11.2% | Activity (HCT-116 [26]): 13.06%
